The results in this text go back to ChEMBL document CHEMBL1123286 (J Med Chem, 1986).

Where a SMILES comes first, the peptide text is derived from it. [ ]: non-standard residue; d: D form.

By IC50 is commonly meant the concentration that gives 50% inhibition. A high value points to a need for much substance.

Test [1] deals with Opioid receptors; mu/kappa/delta. Kind of test: In vitro opioid inhibitory activity against in guinea pig ileum. The format is functional, tissue-based, Cavia porcellus.
The subject of test [2] is Mus musculus. Description: In vivo opioid activity was evaluated by determining analgesia in the mouse by the tail-flick test, when administered through subcutaneous route. The format is functional. Conditions: sc. The gist of the method: (§1)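 Swiss-Webster mice (23–25 g), tail-flick test with 55 °C water as the stimulus. Compound was given icv or sc in saline (4 μL), with latency read before and at various times after dosing. Cut-off was 10 s. %analgesia = (T−T0)/(10−T0)×100. At least 10 animals per dose; ED50 taken at time of peak activity. Naloxone pretreatment 0.5–1 mg/kg sc.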
(In general: In hot-plate and tail-flick tests a longer latency is read as antinociception.)

For test [3], the system named is Mus musculus. Kind of test: In vivo opioid activity was evaluated by determining analgesia in the mouse by the tail-flick test Relative potency with respect to morphine when administered through subcutaneous route. The format is functional. The gist of the method: (§2)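 Mouse tail-flick analgesia in Swiss-Webster mice (23–25 g) with 55 °C water, compound given icv or sc in saline (4 μL). Cut-off was 10 s; %analgesia was computed from pre- and post-dose latencies. At least 10 animals per dose, with ED50 taken at peak activity.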

Test [4] concerns Mus musculus. Description: In vivo opioid activity was evaluated by determining analgesia in the mouse by the tail-flick test, Relative potency with respect to morphine intracerebroventricular route. The format is functional. In a few lines:
as §2

For test [5], the system named is Mus musculus. Description: In vivo opioid activity was evaluated by determining analgesia in the mouse by the tail-flick test when administered through intracerebroventricular route. The format is functional. In a few lines: as §1
Test [6] concerns Mus musculus. Kind of test: In vivo opioid activity was evaluated by determining analgesia in the mouse by the tail-flick test when administered through intra cerebro ventricular route. The following applies: Cardiac ventricle.
In test [7] the test system is Mus musculus. Kind of test: In vivo opioid activity was evaluated by determining analgesia in the mouse by the tail-flick test, relative potency with respect to morphine intracerebroventricular route. The format is functional. The gist of the method:
as §2

Test [8] concerns Mus musculus. Kind of test: In vivo opioid activity was evaluated by determining analgesia in the mouse by the tail-flick test, when administered through Subcutaneous route. The format is functional. The following applies: sc. The gist of the method: as §1
In test [9] the test system is Mus musculus. Kind of test: In vivo opioid activity was evaluated by determining analgesia in the mouse by the tail-flick test. Relative potency with respect to morphine when administered through subcutaneous route. The format is functional. The gist of the method:
as §2

Test [10] has as its system Mus musculus. Description: In Vivo opioid activity was evaluated by determining analgesia in the mouse by the tail-flick test when administered through intra cerebro ventricular route. The format is functional. The gist of the method: as §1
Test [11] addresses Opioid receptors; mu/kappa/delta (Homo sapiens, UniProt P41145+P41143+P35372). Kind of test: In vitro inhibitory activity against opioid activity in guinea pig ileum, relative to H-Tyr-D-MetO-Phe-Gly-NH2. The format is tissue-based. Conditions: Cavia porcellus, target entry is the homologue from another species.
Test [12] relates to Mus musculus. Description: In vivo opioid activity was evaluated by determining analgesia in the mouse by the tail-flick test, relative potency with respect to morphine intra cerebro ventricular route. The format is functional. The gist of the method:
as §2

Opioid receptors; mu/kappa/delta (Homo sapiens, UniProt P41145+P41143+P35372), sequence (P35372 whole entry, looked up): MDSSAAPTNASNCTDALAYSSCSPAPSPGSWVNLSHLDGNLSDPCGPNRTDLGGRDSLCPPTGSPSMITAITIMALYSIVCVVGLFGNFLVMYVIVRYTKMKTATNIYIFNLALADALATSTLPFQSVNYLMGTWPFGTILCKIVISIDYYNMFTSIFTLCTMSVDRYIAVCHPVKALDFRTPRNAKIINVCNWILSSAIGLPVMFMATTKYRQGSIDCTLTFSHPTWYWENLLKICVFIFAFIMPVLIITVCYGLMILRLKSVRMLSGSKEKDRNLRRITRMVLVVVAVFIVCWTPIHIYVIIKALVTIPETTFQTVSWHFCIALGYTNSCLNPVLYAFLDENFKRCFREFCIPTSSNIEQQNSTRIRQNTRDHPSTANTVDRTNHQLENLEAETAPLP
Opioid receptors; mu/kappa/delta (Homo sapiens, UniProt P41145+P41143+P35372), sequence (P41143 whole entry, looked up): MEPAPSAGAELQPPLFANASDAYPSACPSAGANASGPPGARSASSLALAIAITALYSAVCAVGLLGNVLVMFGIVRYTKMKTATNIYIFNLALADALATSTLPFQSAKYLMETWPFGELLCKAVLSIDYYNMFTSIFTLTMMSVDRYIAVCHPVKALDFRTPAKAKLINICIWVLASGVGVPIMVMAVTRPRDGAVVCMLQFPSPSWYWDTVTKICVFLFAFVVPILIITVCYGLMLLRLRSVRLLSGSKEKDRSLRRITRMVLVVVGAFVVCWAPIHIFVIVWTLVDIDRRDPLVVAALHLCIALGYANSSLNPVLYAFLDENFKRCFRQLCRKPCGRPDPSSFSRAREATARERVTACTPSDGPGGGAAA
Opioid receptors; mu/kappa/delta (Homo sapiens, UniProt P41145+P41143+P35372), sequence (P41145 whole entry, looked up): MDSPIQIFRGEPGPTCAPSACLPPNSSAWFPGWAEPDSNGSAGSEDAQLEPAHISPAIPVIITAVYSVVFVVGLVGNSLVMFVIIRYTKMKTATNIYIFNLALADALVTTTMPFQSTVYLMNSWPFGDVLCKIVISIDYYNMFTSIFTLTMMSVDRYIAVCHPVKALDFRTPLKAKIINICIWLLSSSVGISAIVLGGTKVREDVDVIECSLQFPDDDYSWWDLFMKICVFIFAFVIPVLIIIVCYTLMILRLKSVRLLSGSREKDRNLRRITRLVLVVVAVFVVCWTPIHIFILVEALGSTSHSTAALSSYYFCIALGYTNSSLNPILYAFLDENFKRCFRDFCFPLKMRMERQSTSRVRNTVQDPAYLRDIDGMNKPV

Turning to `C[S+]([O-])CC[C@@H](NC(=O)[C@@H](N)Cc1ccc(O)cc1)C(=O)N[C@@H](Cc1ccccc1)C(=O)NCC(=O)NCc1ccccc1` (some centres undefined), the IC50 in test [1] is 21 nM. Moreover, the results for the ED50 with Mus musculus [2] and in the test with Mus musculus [5] were 3.51 µmol/kg and 18.1 pmol/mouse, respectively. In addition, the Relative potency came to 3.1 with Mus musculus [3] and 167 in the test with Mus musculus [4].
Regarding `CN1CC[C@]23c4c5ccc(O)c4O[C@H]2[C@@H](O)C=C[C@H]3[C@H]1C5` [MORPHINE], the ED50 with Mus musculus [6] worked out at 3030 µmol/kg.
For `CN(CC(=O)NC12CC3CC(CC(C3)C1)C2)C(=O)[C@H](Cc1ccccc1)NC(=O)[C@@H](CC[S+](C)[O-])NC(=O)[C@@H](N)Cc1ccc(O)cc1` (some centres undefined), the 50% inhibitory concentration (IC50) in test [1] came to 25.5 nM. In addition, the Relative potency is 2.3 in the test on Mus musculus [3] and 50 in the test with Mus musculus [7]. Moreover, the ED50 in the test on Mus musculus [8] was determined as 4.82 µmol/kg; with Mus musculus [5], 60.6 pmol/mouse.
With `C[S+]([O-])CC[C@@H](NC(=O)[C@@H](N)Cc1ccc(O)cc1)C(=O)N[C@@H](Cc1ccccc1)C(=O)NCC(N)=O` (some centres undefined), the ED50 in the test with Mus musculus [2] amounted to 0.65 µmol/kg; in the test on Mus musculus [5], 1.97 pmol/mouse.
`C[S+]([O-])CC[C@@H](NC(=O)[C@@H](N)Cc1ccc(O)cc1)C(=O)N[C@@H](Cc1ccccc1)C(=O)NCC(=O)NC12CC3CC(CC(C3)C1)C2` (some centres undefined) had an IC50 in test [1] of 22 nM. Also, the values for the Relative potency in the test with Mus musculus [3] and with Mus musculus [7] were 2.8 and 100, respectively. For the same compound, the ED50 in the test with Mus musculus [8] was determined as 3.93 µmol/kg; in the test with Mus musculus [5], 30.4 pmol/mouse.
`CC(NC(=O)CNC(=O)[C@H](Cc1ccccc1)NC(=O)[C@@H](CC[S+](C)[O-])NC(=O)[C@@H](N)Cc1ccc(O)cc1)c1ccccc1` (some centres undefined) came in with an IC50 in test [1] of 72.1 nM. Moreover, the results for the ED50 with Mus musculus [2] and in the test on Mus musculus [5] were 5.81 µmol/kg and 83.6 pmol/mouse, respectively. The Relative potency came out at 1.8 with Mus musculus [3] and 36 in the test on Mus musculus [7].
Take `CSCC[C@@H](NC(=O)[C@@H](N)Cc1ccc(O)cc1)C(=O)N[C@@H](Cc1ccccc1)C(=O)NCC(N)=O` (H-Y[dM]FG-NH2): the Relative potency came out at 0.9 in the test on Mus musculus [9], 0.1 in test [11] and 35 in the test on Mus musculus [12]. Also, the values for the ED50 in the test on Mus musculus [10] and in the test with Mus musculus [8] were 87.5 µmol/kg and 12.1 µmol/kg, respectively. The compound also displayed an IC50 in test [1] of 97.6 nM.
